A selection: hits, their analogues and other compounds. The true share with any hit is near 2.6%.
TCR-CD3 inh = inhibitors of human TCR-CD3 interaction | TAMRA-labeled TCR probe fluorescence, biochemical | inhibition, % at 9.4 µM | hit rate 0.37% among 360,000 | AID 651800;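 note: recombinant mutant TCR 2C K166C tagged with TAMRA read by polarization; 0% = receptor in buffer alone and 100% = receptor with positive control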
PRMT1 inh = PRMT1 (human) inhibition, primary screen; Q99873; recombinant PRMT1, activity-based probe fluorescence polarization; inhibition, % at 2.79 µM; hit rate 1.3% among 370,000;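 active = inhibition above about 21% made by adding two undisclosed values, limit read from the data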
ABHD4 inh = ABHD4 (mouse) inhibition, primary FP screen; hit rate 0.54% among 370,000; purified mABHD4, FP-Rh probe fluorescence polarization; inhibition, % at 8.92 µM; Q8VD66; AID 720543;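 active = inhibition exceeding the mean over every tested compound plus 3 SD, cut at about 30% in these data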;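 note: 0% = plate median of compound wells and 100% = S159A mutant with DMSO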
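System: mouse ABHD4 enzyme, wild type / Medium: HEPES pH 7.0, NaCl, Pluronic buffer / Reagent: FP-Rh activity-based fluorescent probe / Control set: S159A mutant high control, sample median low control / Detection: fluorescence polarization with parallel and perpendicular emission, 525/598 nm / Schedule: 45 min + 60 min at 25 °C / Compound dosing: 8.92 µM, single dose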
HTRA1 inhibitor = HTRA1 (human) protease inhibition | Q92743 | recombinant HTRA1, FP-rhodamine activity-based probe, fluorescence polarization | inhibition, % at 5.96 µM | hit rate 0.5% among 340,000; in the data active = inhibition above about 36%;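 note: 0% = enzyme with DMSO and 100% = wells lacking enzyme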
Target sequence (Q92743 whole entry, looked up): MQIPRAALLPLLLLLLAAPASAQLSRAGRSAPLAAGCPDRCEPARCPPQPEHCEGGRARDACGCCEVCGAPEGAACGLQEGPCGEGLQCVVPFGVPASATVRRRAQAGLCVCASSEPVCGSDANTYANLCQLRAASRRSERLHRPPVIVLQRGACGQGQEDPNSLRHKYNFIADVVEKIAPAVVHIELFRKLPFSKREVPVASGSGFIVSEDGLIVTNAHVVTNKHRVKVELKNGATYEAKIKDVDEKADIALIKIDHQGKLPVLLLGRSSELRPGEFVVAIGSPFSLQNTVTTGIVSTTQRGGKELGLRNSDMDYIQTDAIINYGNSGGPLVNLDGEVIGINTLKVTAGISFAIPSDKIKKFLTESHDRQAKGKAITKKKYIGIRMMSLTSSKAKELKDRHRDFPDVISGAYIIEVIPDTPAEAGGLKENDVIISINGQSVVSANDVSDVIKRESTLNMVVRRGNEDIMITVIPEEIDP
SIAE primary = inhibitors of human sialic acid acetylesterase SIAE. hit rate 0.69% among 370,000. Q9HAT2. inhibition, % at 9.66 µM. AID 1053197. SIAE FP-Rh probe binding, fluorescence polarization;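 active = inhibition above a cutoff: mean of compounds within the control limits plus 3 SD of those, cut at about 17% in these data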;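 note: 0% = plate median of compound wells and 100% = probe without SIAE protein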
HTRA1 inh conf = HTRA1 (human) inhibition, confirmation | inhibition, % at 5.96 µM | recombinant HTRA1, FP-rhodamine activity-based probe, fluorescence polarization | hit rate 66% among 1,600 | shares compounds with HTRA1 inhibitor | AID 540248;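 active = mean inhibition over three repeats above a set limit taken from the earlier primary screen, cut at about 37% in these data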;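 note: 0% = HTRA1 with DMSO and 100% = wells lacking HTRA1; inhibitors block probe binding so polarization drops and inhibition rises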
BSA TAMRA ctr = BSA probe counter-screen for TCR-CD3 inhibitors; shares compounds with TCR-CD3 inh; TAMRA-labeled BSA probe fluorescence counterscreen; inhibition, % at 9.4 µM; hit rate 10% among 1,200; AID 652035; in the data active = inhibition above about 23%;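 note: 0% = buffer low control and 100% = reference high control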
TCR-CD3 conf = TCR-CD3 interaction inhibition, confirmation | shares compounds with TCR-CD3 inh | TAMRA-labeled TCR probe fluorescence binding assay | inhibition, % at 9.4 µM | hit rate 48% among 1,200 | AID 652036
PRMT1 confirm = confirmation of human PRMT1 inhibitors; shares compounds with PRMT1 inh; hit rate 42% among 3,300; inhibition, % at 2.79 µM; AID 687036; recombinant His-PRMT1, activity-based probe fluorescence polarization;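 active = mean inhibition across replicates above the hit cutoff derived for the earlier primary screen, cut at about 22% in these data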
ABHD4 confirm = confirmation of mouse ABHD4 inhibitors; inhibition, % at 8.92 µM; shares compounds with ABHD4 inh; hit rate 55% among 1,800; purified mABHD4, FP-Rh probe fluorescence polarization; AID 720658;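 active = mean inhibition across replicates above the hit cutoff set in the primary screen, cut at about 30% in these data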;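 note: 0% = wild-type ABHD4 with DMSO and 100% = catalytically dead S159A mutant with DMSO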
An asterisk follows results filed as active. Cut-off read from the data, not from the text of the source, unless noted: active = inhibition above about 19%; inactive = the rest.

How did O=C1C=C(NCCc2cc(Br)c(O)c(Br)c2)C(=O)c2ncccc21 do in these assays?
TCR-CD3 inh: 25.8*; PRMT1 inh: 12.7; ABHD4 inh: 47.7*; HTRA1 inhibitor: 53.1*; SIAE primary: 10.4; HTRA1 inh conf: 42.8*; BSA TAMRA ctr: -5.6; TCR-CD3 conf: 25.3*; ABHD4 confirm: 50.9*

Results for Nc1cccc2c(O)cccc12 ?
TCR-CD3 inh: -9.7; PRMT1 inh: 16.9; ABHD4 inh: 42.3*; HTRA1 inhibitor: 39.5*; SIAE primary: 10.9; HTRA1 inh conf: 11.9; ABHD4 confirm: 50.8*

How did O=c1cc(-c2ccc(O)c(O)c2)oc2ccc3ccccc3c12 do in these assays?
TCR-CD3 inh: 56.3*; PRMT1 inh: 4.8; ABHD4 inh: 22.9; HTRA1 inhibitor: 68.9*; SIAE primary: 4.4; HTRA1 inh conf: 70.2*; BSA TAMRA ctr: -5.7; TCR-CD3 conf: 48.1*

What do the screens show for `COc1ccc(OC)c(C2C(C#N)=C(N)Oc3c2c(C)nn3-c2cccc(Cl)c2)c1` (stereo unspecified)?
TCR-CD3 inh: -10.6; PRMT1 inh: 4.9; ABHD4 inh: 21.9; HTRA1 inhibitor: 10.7; SIAE primary: 10.3

What do the screens show for `C=CCn1c(SCC(=O)c2ccc(O)c(O)c2)nnc1-c1ccccc1OC`?
TCR-CD3 inh: 5.1; PRMT1 inh: 9.5; ABHD4 inh: 29.5*; HTRA1 inhibitor: 58.6*; SIAE primary: 4.3; HTRA1 inh conf: 48.9*; ABHD4 confirm: 9.6

What do the screens show for `CCN(CC)c1ccc(C(=C2C=CC(=[N+](CC)CC)C=C2)c2ccc(N(CC)CC)cc2)cc1`?
TCR-CD3 inh: 39.3*; PRMT1 inh: 4.5; ABHD4 inh: 109.6*; HTRA1 inhibitor: 82.9*; SIAE primary: 40.5*; HTRA1 inh conf: 86.4*; BSA TAMRA ctr: 39.6*; TCR-CD3 conf: 39.9*; ABHD4 confirm: 125.4*

Results for COCC(C)N=C1NN=C(c2ccc(NC(C)=O)cc2)CS1 (stereo unspecified) ?
TCR-CD3 inh: -4.0; PRMT1 inh: 11.3; ABHD4 inh: 10.2; HTRA1 inhibitor: 7.4; SIAE primary: -2.5

Results for N#C/C(=C\c1ccc(O)c(O)c1)C(=O)N1CCc2ccccc21 ?
TCR-CD3 inh: 11.8; PRMT1 inh: 7.9; ABHD4 inh: 55.1*; HTRA1 inhibitor: 70.7*; SIAE primary: 8.0; HTRA1 inh conf: 86.2*; ABHD4 confirm: 16.4

What do the screens show for `CCCCNc1ccc2c(c1)OC[C@H](C)NS2(=O)=O`?
TCR-CD3 inh: 5.8; PRMT1 inh: -2.5; ABHD4 inh: 0.7; SIAE primary: 3.1

How did O=[N+]([O-])c1cc(-c2ccc(/C=N/c3nc4ccccn4c3-c3ccco3)o2)ccc1Cl do in these assays?
TCR-CD3 inh: 4.0; PRMT1 inh: 40.8*; ABHD4 inh: 45.6*; HTRA1 inhibitor: 36.7*; SIAE primary: 16.3; HTRA1 inh conf: 45.6*; PRMT1 confirm: 0.8; ABHD4 confirm: 16.1

How did O=[N+]([O-])c1ccc(Cl)c2cccnc12 do in these assays?
TCR-CD3 inh: -1.1; PRMT1 inh: -2.1; ABHD4 inh: -7.2; HTRA1 inhibitor: 1.1; SIAE primary: 3.8

Results for Cc1cc(C(=O)COc2ccccc2C(N)=O)c(C)n1C ?
TCR-CD3 inh: 4.0; PRMT1 inh: -0.7; ABHD4 inh: -1.2; HTRA1 inhibitor: 5.2; SIAE primary: 3.9

Results for CC(=O)N1CCC(=NNC(=O)c2cc3ccccc3cc2O)CC1 ?
TCR-CD3 inh: 16.6; PRMT1 inh: 0.1; ABHD4 inh: 34.5*; HTRA1 inhibitor: 50.7*; SIAE primary: 8.0; HTRA1 inh conf: 23.9; ABHD4 confirm: 20.5

What do the screens show for `NS(=O)(=O)c1ccc(CCNC(=O)c2cccc3ccccc23)cc1`?
TCR-CD3 inh: -3.2; PRMT1 inh: 1.8; ABHD4 inh: 2.2; HTRA1 inhibitor: 4.2; SIAE primary: 6.2

Results for Cn1c(NCCc2ccccc2)cc(=O)n(C)c1=O ?
TCR-CD3 inh: -8.8; PRMT1 inh: 0.7; ABHD4 inh: -0.5; HTRA1 inhibitor: 0.3; SIAE primary: 3.7

How did CNCc1ccccc1Sc1ccc(O)c(O)c1 do in these assays?
TCR-CD3 inh: 10.9; PRMT1 inh: 65.7*; ABHD4 inh: 35.4*; HTRA1 inhibitor: 62.4*; SIAE primary: 10.3; HTRA1 inh conf: 57.0*; ABHD4 confirm: 50.4*

What do the screens show for `CCOC(=O)NC(=O)/C(C#N)=N\Nc1cccc(Cl)c1`?
TCR-CD3 inh: -2.4; PRMT1 inh: -2.6; ABHD4 inh: 3.9; HTRA1 inhibitor: -5.1; SIAE primary: 1.6

How did CC(=O)c1ccc(OCC(=O)OCc2cc(-c3ccco3)on2)cc1 do in these assays?
TCR-CD3 inh: 3.6; PRMT1 inh: -0.6; ABHD4 inh: 4.1; HTRA1 inhibitor: -4.9; SIAE primary: 6.9

How did O=C(NCCO)[C@H](Cc1ccccc1)NC1(C(=O)NCCN2CCOCC2)CCCCC1 do in these assays?
PRMT1 inh: 0.3; ABHD4 inh: -0.2; SIAE primary: -5.5

Results for N#C/C(=C\c1ccc(O)c(O)c1)C(=O)NCCc1ccccc1 ?
TCR-CD3 inh: 7.6; PRMT1 inh: 11.6; ABHD4 inh: 50.7*; HTRA1 inhibitor: 70.5*; SIAE primary: 14.6; HTRA1 inh conf: 92.9*; ABHD4 confirm: 32.6*

How did COc1ccc(OC)c(S(=O)(=O)N2CCCCC2C(=O)N2CCN(Cc3ccc(F)cc3)CC2)c1 (stereo unspecified) do in these assays?
PRMT1 inh: 5.0; ABHD4 inh: 4.6; SIAE primary: -1.0

How did CC1CCN(S(=O)(=O)c2ccc3c(c2)N(CC(=O)N(C)Cc2ccco2)C(=O)CO3)CC1 do in these assays?
TCR-CD3 inh: 0.5; PRMT1 inh: -1.5; ABHD4 inh: -2.2; HTRA1 inhibitor: 1.0; SIAE primary: -3.0

Results for NS(=O)(=O)c1ccc(NC(=O)CSc2nc(Nc3ccccc3)nc(N3CCOCC3)n2)cc1 ?
TCR-CD3 inh: 5.6; PRMT1 inh: -3.8; ABHD4 inh: -11.4; HTRA1 inhibitor: -10.8; SIAE primary: -1.5

How did CCCCS(=O)(=O)N1CCCc2nc(CC)c(CC)cc21 do in these assays?
TCR-CD3 inh: -4.7; PRMT1 inh: -2.0; ABHD4 inh: 0.8; SIAE primary: 8.4

What do the screens show for `CCCCCCCCCCCCCCCC[n+]1cccc2ccccc21`?
TCR-CD3 inh: 4.6; PRMT1 inh: -0.7; ABHD4 inh: 37.3*; HTRA1 inhibitor: 64.0*; SIAE primary: 2.2; HTRA1 inh conf: 71.0*; ABHD4 confirm: 53.6*

Source: PubChem BioAssay
